A selection: hits, their analogues and other compounds. The true share with any hit is near 1.5%.
FLuc inh counter: Photinus pyralis luciferase inhibition counter-screen; P08659; ATPLite firefly luciferase biochemical luminescence, 10 min; inhibition, % at 10 µM; actives 1.5% (n = 200,000); AID 1006;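 active = inhibition above about 50% when tested at 10 µM, limit read from the data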
Target sequence (P08659 whole entry, looked up): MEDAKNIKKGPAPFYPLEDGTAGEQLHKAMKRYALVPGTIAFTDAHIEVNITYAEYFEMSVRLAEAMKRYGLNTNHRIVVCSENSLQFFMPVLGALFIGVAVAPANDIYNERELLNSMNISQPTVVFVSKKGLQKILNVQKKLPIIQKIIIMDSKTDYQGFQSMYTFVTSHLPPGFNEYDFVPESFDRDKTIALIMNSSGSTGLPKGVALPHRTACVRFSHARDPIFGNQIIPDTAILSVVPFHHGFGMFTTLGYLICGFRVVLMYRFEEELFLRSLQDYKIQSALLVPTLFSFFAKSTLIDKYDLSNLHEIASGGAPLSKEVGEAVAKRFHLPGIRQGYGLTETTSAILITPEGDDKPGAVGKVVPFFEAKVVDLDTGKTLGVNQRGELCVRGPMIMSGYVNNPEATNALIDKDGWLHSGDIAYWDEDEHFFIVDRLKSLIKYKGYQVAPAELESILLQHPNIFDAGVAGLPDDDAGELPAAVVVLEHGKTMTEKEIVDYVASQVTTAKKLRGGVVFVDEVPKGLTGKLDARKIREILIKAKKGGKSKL
FLuc stim CS: affects firefly luciferase, flagging false hits in luciferase stimulation screens; P08659; ATPlite luciferase biochemical, luminescence, 10 min; 0 = ATP-free wells, 1 = DMSO control; activation factor at 10 µM; 200,000 tested, under 10 active;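 active = luciferase activation factor, scaled between plate controls, of at least 2 with compound at 10 µM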
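System: Luciferase/luciferin detection reagent, cell-free biochemical luciferase assay | Medium: PBS buffer for ATP | Dosing: Test compounds dosed from 2 mM stocks in 100% DMSO | Timing: 10 min at ambient temperature | Signal: Luminescence measurement of luciferase light output | Evaluation: Luciferase activation, seen as luminescence increase over controls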
TRAIL sens C8: sensitizes caspase-8 expressing cells to TRAIL; NB7+C8 cells + TRAIL, ATPlite viability luminescence; AID 624354; actives 1% (n = 360,000); inhibition (viability loss, TRAIL sensitization), % at 10 µM;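 active = compounds causing at least 50% loss of cell viability in the single-dose screen, relative to plate controls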
PPC-1+TRAIL kill: kills PPC-1 cancer cells in the presence of TRAIL; actives 0.41% (n = 220,000); cell killing (% activity), % at 4 µM or 5 µM; PPC-1 cells + TRAIL, ATPLite viability luminescence;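 active = cell killing above 50% in the first pass at 4 µM, then a duplicate retest at 5 µM averaging 50% or more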;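 also: plate controls were cells with TRAIL plus DMSO for no effect and medium-only wells lacking cells for full effect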
Active calls of the source: *; . = no result given.

SMILES | FLuc inh counter | FLuc stim CS | TRAIL sens C8 | PPC-1+TRAIL kill
C/C(=N\Nc1cccc2cccnc12)c1ccc(N)cc1 | 11 | 0.9 | 2 | 16
COCCOc1cc(N2C(=O)CSCC2=O)c(Cl)cc1Cl | -9 | 1.1 | -8 | 23
O=C1/C(=C\c2cccc(O)c2O)SC(=S)N1Cc1ccccc1 | . | . | 52* | .
CCc1nnc(NC(=O)CSc2nc3c(cc2C#N)CCCC3)s1 | -2 | 1 | 58* | -35
COc1ccccc1C=NN=C(N)C(N)=NN=Cc1ccccc1OC | . | . | 0 | .
COc1ccc(S(=O)(=O)Nc2ccc3c(c2)OCO3)cc1 | 2 | 1 | -32 | 9
O=C(/C=C/c1ccccc1)CC(O)(c1ccccc1)C(F)(F)C(F)F (centres undefined) | 0 | 1 | 20 | 0
O=C(NN=Cc1ccc2c(c1)CCN2)c1cccs1 | . | . | 50* | .
Cc1ccnc(NC(=O)COc2ccc3c(c2)CCC3)c1 | . | . | 70* | .
Cc1cccc(-n2ncc3c(N4CCC(C)CC4)ncnc32)c1 | 44 | 0.6 | 50* | 22
COc1ccccc1/C=N/NC(=O)c1cccc2ccccc12 | . | . | -14 | .
CCOc1ccc(Nc2nc3c(C)cccc3cc2C#N)cc1 | . | . | -7 | .
Cc1ccc(/C(N)=N/OC(=O)C23CC4CC(CC(C4)C2)C3)cc1 | 10 | 0.9 | 88* | 25
Cc1ccc(/C=N/Nc2nc3ccccc3s2)o1 | 60* | 0.4 | 43 | 2
O=C(Cn1c2ccccc2c(=O)c2ccccc21)N/N=C/c1cc([N+](=O)[O-])ccc1N1CCCCCC1 | -6 | 1.1 | 60* | 15
COc1ccc2oc(=N)c(C(=O)Nc3ccc(C)cc3)cc2c1 | . | . | 16 | .
Oc1ccc2ccccc2c1N=Nc1ccc(F)cc1 | . | . | 19 | 5
CC(C)CC(=O)/C(=C\c1ccc(Cl)cc1Cl)n1cncn1 | -2 | 1 | 64* | 9
COc1ccc2sc3ccccc3c(=O)c2c1OC | 14 | 0.9 | 0 | 9
Cc1ccc(C(=O)Nc2nc3ccccc3s2)s1 | 60* | 0.4 | 49 | 46
c1csc(-c2cn3ccc4ccccc4c3n2)c1 | 53* | 0.5 | 34 | 17
COc1ccc(-c2ccc3c(c2)S(=O)(=O)c2cccc(C(=O)NCCOc4ccccc4Cl)c2C3=O)cc1OC | . | . | 76* | .
O=C(Nc1ccon1)c1ccc2c(c1)OCO2 | 5 | 0.9 | 8 | -9
CN1CCN(c2ccccc2NC(=O)Cc2cn(C)c3ccccc23)CC1 | -8 | 1.1 | 36 | 14
Cc1ccc(C)c(S(=O)(=O)N2CCN(C(=O)c3ccnn3C)CC2)c1 | . | . | 0 | .
SMILES | FLuc inh counter | FLuc stim CS | TRAIL sens C8 | PPC-1+TRAIL kill
CCOC(=O)C1CCN(C(=S)Nc2ccc(Cl)cc2C)CC1 | -2 | 1 | 5 | -22
CCOC(=O)Cc1ccc(NC(=O)c2ccc(C(C)(C)C)cc2)cc1 | 54* | 0.5 | 32 | 48
CCn1c(=O)c(C(=O)CN2CCN(S(=O)(=O)c3ccccc3)CC2)c(N)n(Cc2ccccc2)c1=O | -10 | 1.1 | -3 | 7
NS(=O)(=O)c1ccc(NC(=O)/C=C/c2cccs2)cc1 | . | . | -1 | 3
COc1cc(C(=O)Nc2ccc3c(c2)OCCO3)ccc1OC(F)F | 59* | 0.4 | 40 | 22
O=C(CSc1nnc(-c2ccc(O)cc2)o1)N1CCOCC1 | 3 | 1 | -4 | 6
O=C(c1cc(-c2ccc3c(c2)OCO3)on1)N1CCCCC1 | . | . | 57* | .
CC1C(=O)Nc2ccccc2N1C(=O)c1ccc(F)cc1 (centres undefined) | . | . | -28 | .
CC(=O)Nc1ccc(S(=O)(=O)NCCC(=O)OCC(=O)NC(C)c2ccc(Cl)cc2)cc1 (centres undefined) | . | . | 19 | .
CCCC(=O)Nc1cccc(-c2nc3ccccc3c(=O)o2)c1 | 54* | 0.5 | 40 | 29
CCOC(=O)c1ccc(NC(=O)c2nc[nH]c2C(=O)NCCCCCNC(=O)OC(C)(C)C)cc1 | . | . | 52* | 12
O=S(=O)(Cc1cccc(C(F)(F)F)c1)c1ncn[nH]1 | 0 | 1 | -1 | 24
O=C(O)c1ccc(N/N=C/c2ccc3c(c2)OCO3)cc1 | 61* | 0.4 | 31 | 4
CNC(=O)c1cc2c(s1)CCCCCC2 | -2 | 1 | -9 | 18
Nc1cccc2nsnc12 | . | . | -4 | 5
C/C(=N\OC(=O)c1ccc(Br)cc1)c1ccccn1 | 80* | 0.2 | -8 | 27
O=C(O)/C=C\C(=O)NNC(=O)c1cc(-c2ccccc2)n[nH]1 | . | . | 7 | -9
CCOC(=O)c1sc2nc(-c3cccnc3)ccc2c1N | 77* | 0.2 | 59* | 42
COc1ccc(-c2cc(-c3nc4ccccn4c3NCc3ccccc3)ccc2OC)cc1 | . | . | 78* | .
c1ccc2c(c1)CC(CN1CCNCC1)O2 (centres undefined) | . | . | -7 | .
CCC(=O)Nc1cccc(NC(=O)c2cc3ccccc3o2)c1 | 54* | 0.5 | 22 | 25
CN(C(=O)COC(=O)c1n[nH]c(=O)c2ccccc12)c1ccccc1 | . | . | -8 | .
O=C(c1ccco1)N1CCN(CC2CC3C=CC2C3)CC1 (centres undefined) | -8 | 1.1 | -12 | 7
N/C(=N\OC(=O)c1ccco1)c1ccccn1 | 55* | 0.4 | -1 | 13
CC(C(=O)O)c1ccc(N2Cc3ccccc3C2=O)cc1 (centres undefined) | 62* | 0.4 | 37 | 23
SMILES | FLuc inh counter | FLuc stim CS | TRAIL sens C8 | PPC-1+TRAIL kill
Cc1c(NC(=O)CN2CCN(c3cccc(Cl)c3)CC2)c(=O)n(-c2ccccc2)n1C | -4 | 1 | 10 | 4
COC(=O)C1=C(C)N(Cc2ccccc2)C(=NCCc2c[nH]c3ccccc23)N[C@H]1c1cccc(C(F)(F)F)c1 | . | . | 52* | .
Cc1ccc2nc3sc(C(=O)NCc4ccco4)c(N)c3cc2c1 | 50* | 0.5 | 21 | 10
CCOC(=O)c1c(C)[nH]c(C2=NNC(=NC3CC3)SC2)c1C | 71* | 0.3 | 33 | 20
Cc1ccc(SCc2nc3ccccc3[nH]2)cc1 | 54* | 0.5 | 32 | 41
O=c1oc2ccccc2cc1-c1nc2ccccc2o1 | 36 | 0.6 | 13 | 35
Cn1c(=N)n(CC(=O)c2ccc(Cl)c(Cl)c2)c2ccccc21 | . | . | 66* | .
COc1ccc(N=C2S/C(=C\c3ccc(OCC(=O)O)cc3)C(=O)N2CCc2c[nH]c3ccccc23)cc1 | 3 | 1 | -3 | 21
Cc1ccc(C(=O)Nc2nc(=O)n(C(=O)c3ccccc3Cl)s2)cc1 | 18 | 0.8 | -5 | 12
CCCCn1c(-c2ccc(Br)cc2F)nc2c1c(=O)[nH]c(=O)n2CC(C)C | . | . | 6 | .
O=C(NCCCN1CCOCC1)C1Nc2ccc(OC(F)(F)F)cc2C2C=CCC12 (centres undefined) | . | . | 10 | .
O=C1C(c2ccncc2)=C(O)c2ccccc21 | 83* | 0.2 | 54* | 25
c1coc(C2Nc3ccccc3C3OCCC23)c1 (centres undefined) | 3 | 1 | 8 | 17
CCOC(=O)c1c(NC(=O)Cc2cccs2)sc(C(=O)N2CCCCC2)c1C | 2 | 1 | 4 | -3
Cc1ccc2oc(-c3ccccc3)c(C(=O)O)c(=O)c2c1 | 6 | 0.9 | 57* | 28
COc1ccc(C(=O)Nc2nnc(SCC(=O)Nc3ccc(NC(C)=O)cc3)s2)c(OC)c1 | . | . | 2 | .
COc1cccc(NC(=O)c2ccc3c(c2)OCCO3)c1 | . | . | 87* | .
COc1ccc2c(C)c(Cl)c(=O)oc2c1 | -5 | 1.1 | -8 | 0
COc1ccc(N(C(=O)CCl)C(C(=O)NCCc2ccccc2)c2cccs2)cc1 (centres undefined) | -9 | 1.1 | 98* | 47

Assay outcomes (PubChem)
